Test [1] has as its target Calcium/calmodulin-dependent protein kinase kinase 2 (Homo sapiens) (UniProt Q96RR4). Briefly: Residual activity of CaMKKbeta (unknown origin) at 10 uM incubated for 30 mins in presence of [gamma-33P]ATP by multidrop micro reagent based assay relative to control.
For test [2], the target named is Leucine-rich repeat serine/threonine-protein kinase 2 (Homo sapiens, UniProt Q5S007). Kind of test: Inhibition of LRRK2 (unknown origin) at 10 uM incubated for 30 mins in presence of [gamma-33P]ATP by multidrop micro reagent based assay relative to control.
Test [3] deals with Serine/threonine-protein kinase pim-3 (Homo sapiens) (UniProt Q86V86). Briefly: Inhibition of PIM3 (unknown origin) at 10 uM incubated for 30 mins in presence of [gamma-33P]ATP by multidrop micro reagent based assay relative to control; values are per cent of control.
Test [4] addresses RAC-beta serine/threonine-protein kinase (Homo sapiens) (UniProt P31751). Kind of test: Inhibition of PKBbeta (unknown origin) at 10 uM incubated for 30 mins in presence of [gamma-33P]ATP by multidrop micro reagent based assay relative to control; values are per cent of control.
The target of test [5] is Insulin-like growth factor 1 receptor (Homo sapiens) (UniProt P08069). Briefly: Inhibition of IGF-1R (unknown origin) at 10 uM incubated for 30 mins in presence of [gamma-33P]ATP by multidrop micro reagent based assay relative to control.
Insulin-like growth factor 1 receptor (Homo sapiens), sequence (P08069 31-736 limits assumed): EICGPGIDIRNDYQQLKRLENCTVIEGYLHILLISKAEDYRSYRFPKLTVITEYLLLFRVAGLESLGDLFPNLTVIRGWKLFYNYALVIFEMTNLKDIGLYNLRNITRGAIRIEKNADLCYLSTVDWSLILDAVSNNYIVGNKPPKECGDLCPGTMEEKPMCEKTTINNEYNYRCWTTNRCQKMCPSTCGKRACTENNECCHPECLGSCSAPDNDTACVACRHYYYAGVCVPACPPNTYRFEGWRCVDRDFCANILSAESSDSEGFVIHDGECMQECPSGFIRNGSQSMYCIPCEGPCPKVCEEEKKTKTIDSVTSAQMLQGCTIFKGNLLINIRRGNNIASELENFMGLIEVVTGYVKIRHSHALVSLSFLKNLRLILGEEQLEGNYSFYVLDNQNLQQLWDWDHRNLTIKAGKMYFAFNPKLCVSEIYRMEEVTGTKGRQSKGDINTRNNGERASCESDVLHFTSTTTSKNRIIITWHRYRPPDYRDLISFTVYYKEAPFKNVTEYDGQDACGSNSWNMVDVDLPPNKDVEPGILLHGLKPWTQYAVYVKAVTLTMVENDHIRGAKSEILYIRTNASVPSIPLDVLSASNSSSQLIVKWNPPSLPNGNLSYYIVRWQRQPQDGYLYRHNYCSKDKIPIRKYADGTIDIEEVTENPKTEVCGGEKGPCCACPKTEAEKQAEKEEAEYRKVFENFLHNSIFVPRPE
Insulin-like growth factor 1 receptor (Homo sapiens), sequence (P08069 741-1367 limits assumed): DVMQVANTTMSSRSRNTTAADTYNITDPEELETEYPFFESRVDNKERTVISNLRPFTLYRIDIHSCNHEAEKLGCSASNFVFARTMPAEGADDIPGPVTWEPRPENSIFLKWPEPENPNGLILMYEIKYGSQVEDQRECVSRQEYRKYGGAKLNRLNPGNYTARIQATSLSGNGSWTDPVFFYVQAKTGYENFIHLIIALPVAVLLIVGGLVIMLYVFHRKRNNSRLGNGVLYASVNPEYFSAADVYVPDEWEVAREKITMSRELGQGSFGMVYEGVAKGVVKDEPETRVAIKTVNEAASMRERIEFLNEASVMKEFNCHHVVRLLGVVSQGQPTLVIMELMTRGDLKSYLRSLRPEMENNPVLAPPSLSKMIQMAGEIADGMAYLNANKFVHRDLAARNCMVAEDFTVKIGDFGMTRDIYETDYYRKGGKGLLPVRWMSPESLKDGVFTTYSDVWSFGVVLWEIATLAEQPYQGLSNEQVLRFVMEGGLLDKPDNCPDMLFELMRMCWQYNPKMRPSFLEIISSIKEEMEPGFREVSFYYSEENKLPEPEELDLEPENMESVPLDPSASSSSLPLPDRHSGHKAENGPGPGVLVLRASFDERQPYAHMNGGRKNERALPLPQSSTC
Test [6] addresses SRSF protein kinase 1 (Homo sapiens) (UniProt Q96SB4). Briefly: Inhibition of SRPK1 (unknown origin) at 10 uM incubated for 30 mins in presence of [gamma-33P]ATP by multidrop micro reagent based assay relative to control; values are per cent of control.
Test [7] addresses Tyrosine-protein kinase CSK (Homo sapiens) (UniProt P41240). Briefly: Residual activity of CSK (unknown origin) at 10 uM incubated for 30 mins in presence of [gamma-33P]ATP by multidrop micro reagent based assay relative to control.
For test [8], the target named is Mitogen-activated protein kinase 9 (Homo sapiens) (UniProt P45984). Briefly: Inhibition of JNK2 (unknown origin) at 10 uM incubated for 30 mins in presence of [gamma-33P]ATP by multidrop micro reagent based assay relative to control; values are per cent of control.
The target of test [9] is Ribosomal protein S6 kinase alpha-1 (Homo sapiens) (UniProt Q15418). Kind of test: Inhibition of RSK1 (unknown origin) at 10 uM incubated for 30 mins in presence of [gamma-33P]ATP by multidrop micro reagent based assay relative to control. The procedure, abridged: (§1)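 Single-concentration screen across a panel of 85 protein kinases. Activity is expressed as a percentage of control incubations run without inhibitor.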
Ribosomal protein S6 kinase alpha-1 (Homo sapiens), sequence (Q15418 whole entry): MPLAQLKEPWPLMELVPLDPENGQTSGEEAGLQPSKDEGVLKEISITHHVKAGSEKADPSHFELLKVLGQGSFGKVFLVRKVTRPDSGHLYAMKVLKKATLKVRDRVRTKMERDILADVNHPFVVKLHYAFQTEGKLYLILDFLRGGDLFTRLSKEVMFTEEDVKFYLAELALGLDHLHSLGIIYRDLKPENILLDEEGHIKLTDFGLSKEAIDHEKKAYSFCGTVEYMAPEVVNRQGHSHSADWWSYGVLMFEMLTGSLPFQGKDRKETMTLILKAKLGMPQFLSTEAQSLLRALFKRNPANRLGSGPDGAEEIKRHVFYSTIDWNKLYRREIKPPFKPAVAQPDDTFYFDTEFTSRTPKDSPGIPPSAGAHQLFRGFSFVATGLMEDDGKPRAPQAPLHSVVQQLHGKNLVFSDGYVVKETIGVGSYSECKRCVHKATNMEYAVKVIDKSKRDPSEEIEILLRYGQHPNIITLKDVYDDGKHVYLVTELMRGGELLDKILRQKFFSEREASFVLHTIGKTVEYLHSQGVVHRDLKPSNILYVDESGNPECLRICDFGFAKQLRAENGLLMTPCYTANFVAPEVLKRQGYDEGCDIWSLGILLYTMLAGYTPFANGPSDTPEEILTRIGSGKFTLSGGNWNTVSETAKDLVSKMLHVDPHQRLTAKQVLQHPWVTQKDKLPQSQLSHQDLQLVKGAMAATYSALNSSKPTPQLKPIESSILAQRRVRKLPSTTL

The target of test [10] is Serine/threonine-protein kinase N2 (Homo sapiens) (UniProt Q16513). Kind of test: Inhibition of PRK2 (unknown origin) at 10 uM incubated for 30 mins in presence of [gamma-33P]ATP by multidrop micro reagent based assay relative to control. In a few lines: as §1
Test [11] concerns the target Leucine-rich repeat serine/threonine-protein kinase 2 (Homo sapiens, UniProt Q5S007, G2019S). Kind of test: Inhibition of GST-tagged LRRK2 G2019S mutant (1326 to 2527 residues) (unknown origin) in presence of ATP.
Test [12] has as its target Leucine-rich repeat serine/threonine-protein kinase 2 (Mus musculus) (UniProt Q5S006). Briefly: Inhibition of LRRK2 in mouse Swiss-3T3 cells at 0.3 uM using Nictide as substrate by immunoblot analysis. Format: cell-based. In general terms: A western blot detects proteins with antibodies after separation by electrophoresis.
For test [13], the target named is T1, Ephrin type-B receptor 3 (Homo sapiens) (UniProt P54753).
T1 sequence (whole entry): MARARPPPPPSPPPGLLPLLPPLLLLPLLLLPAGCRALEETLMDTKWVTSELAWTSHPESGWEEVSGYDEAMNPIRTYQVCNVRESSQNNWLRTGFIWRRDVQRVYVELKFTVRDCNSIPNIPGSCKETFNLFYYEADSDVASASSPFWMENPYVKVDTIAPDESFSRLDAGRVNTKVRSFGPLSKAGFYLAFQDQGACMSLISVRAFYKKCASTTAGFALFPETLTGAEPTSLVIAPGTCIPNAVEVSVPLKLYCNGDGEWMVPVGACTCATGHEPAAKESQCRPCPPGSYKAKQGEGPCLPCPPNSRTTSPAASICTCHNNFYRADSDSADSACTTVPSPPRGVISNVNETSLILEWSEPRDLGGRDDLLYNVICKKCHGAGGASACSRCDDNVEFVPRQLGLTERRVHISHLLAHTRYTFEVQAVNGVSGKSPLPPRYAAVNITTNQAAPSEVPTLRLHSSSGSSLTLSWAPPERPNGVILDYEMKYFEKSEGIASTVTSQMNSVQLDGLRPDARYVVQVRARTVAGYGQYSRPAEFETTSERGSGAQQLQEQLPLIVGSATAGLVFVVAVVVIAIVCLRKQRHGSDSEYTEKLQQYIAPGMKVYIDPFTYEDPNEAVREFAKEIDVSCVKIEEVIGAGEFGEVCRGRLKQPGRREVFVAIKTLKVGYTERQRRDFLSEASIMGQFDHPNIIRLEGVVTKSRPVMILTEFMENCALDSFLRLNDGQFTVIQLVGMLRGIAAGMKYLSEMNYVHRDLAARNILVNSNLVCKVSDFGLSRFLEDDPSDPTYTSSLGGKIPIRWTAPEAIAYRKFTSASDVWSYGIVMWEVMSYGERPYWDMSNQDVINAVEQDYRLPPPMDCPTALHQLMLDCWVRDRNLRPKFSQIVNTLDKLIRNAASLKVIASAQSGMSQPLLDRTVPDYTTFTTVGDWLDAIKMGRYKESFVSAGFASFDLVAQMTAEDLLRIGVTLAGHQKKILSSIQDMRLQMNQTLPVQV
Briefly: Inhibition of EPH-B3 (unknown origin) at 10 uM incubated for 30 mins in presence of [gamma-33P]ATP by multidrop micro reagent based assay relative to control; values are per cent of control.

For test [14], the target named is Serine/threonine-protein kinase 26 (Homo sapiens) (UniProt Q9P289). Briefly: Inhibition of MST4 (unknown origin) at 1 uM incubated for 30 mins in presence of [gamma-33P]ATP by multidrop micro reagent based assay relative to control.
Serine/threonine-protein kinase 26 (Homo sapiens), sequence (Q9P289 2-416 limits assumed): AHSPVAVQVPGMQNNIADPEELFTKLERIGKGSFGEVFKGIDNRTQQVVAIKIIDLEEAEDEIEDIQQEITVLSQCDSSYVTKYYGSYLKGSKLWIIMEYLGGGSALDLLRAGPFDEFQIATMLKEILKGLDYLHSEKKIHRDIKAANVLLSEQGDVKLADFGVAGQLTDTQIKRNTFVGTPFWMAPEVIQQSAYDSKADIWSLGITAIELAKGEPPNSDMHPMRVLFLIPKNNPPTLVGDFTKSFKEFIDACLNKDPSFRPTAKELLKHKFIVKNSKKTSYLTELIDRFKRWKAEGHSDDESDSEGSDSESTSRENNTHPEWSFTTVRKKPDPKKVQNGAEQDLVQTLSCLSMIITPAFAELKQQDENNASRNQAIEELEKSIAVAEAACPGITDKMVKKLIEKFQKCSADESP
For test [15], the target named is MAP kinase-activated protein kinase 2 (Homo sapiens) (UniProt P49137). Briefly: Inhibition of MAPKAPK2 (unknown origin) at 1 uM incubated for 30 mins in presence of [gamma-33P]ATP by multidrop micro reagent based assay relative to control; values are per cent of control.
Test [16] has as its target Serine/threonine-protein kinase Chk1 (Homo sapiens) (UniProt O14757). Briefly: Inhibition of CHK1 (unknown origin) at 1 uM incubated for 30 mins in presence of [gamma-33P]ATP by multidrop micro reagent based assay relative to control; values are per cent of control.

Calls of active or inactive are those of the source. No cut-off for these calls is given here.

Calcium/calmodulin-dependent protein kinase kinase 2 (Homo sapiens), sequence (Q96RR4 2-588 limits assumed): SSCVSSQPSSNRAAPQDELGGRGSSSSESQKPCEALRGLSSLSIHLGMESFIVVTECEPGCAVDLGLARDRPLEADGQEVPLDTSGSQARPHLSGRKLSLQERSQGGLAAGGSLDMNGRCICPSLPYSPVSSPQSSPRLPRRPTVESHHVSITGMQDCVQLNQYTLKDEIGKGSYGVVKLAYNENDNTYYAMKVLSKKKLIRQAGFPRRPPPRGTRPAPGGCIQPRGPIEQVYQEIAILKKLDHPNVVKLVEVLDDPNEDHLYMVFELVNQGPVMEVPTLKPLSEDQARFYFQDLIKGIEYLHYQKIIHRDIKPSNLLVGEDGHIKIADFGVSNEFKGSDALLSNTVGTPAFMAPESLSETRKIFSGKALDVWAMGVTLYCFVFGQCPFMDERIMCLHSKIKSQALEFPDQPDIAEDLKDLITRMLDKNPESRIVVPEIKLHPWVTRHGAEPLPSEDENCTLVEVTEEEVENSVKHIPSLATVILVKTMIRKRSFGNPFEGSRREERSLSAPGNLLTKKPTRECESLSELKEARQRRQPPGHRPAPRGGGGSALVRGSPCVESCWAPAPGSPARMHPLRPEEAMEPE
SRSF protein kinase 1 (Homo sapiens), sequence (Q96SB4 whole entry): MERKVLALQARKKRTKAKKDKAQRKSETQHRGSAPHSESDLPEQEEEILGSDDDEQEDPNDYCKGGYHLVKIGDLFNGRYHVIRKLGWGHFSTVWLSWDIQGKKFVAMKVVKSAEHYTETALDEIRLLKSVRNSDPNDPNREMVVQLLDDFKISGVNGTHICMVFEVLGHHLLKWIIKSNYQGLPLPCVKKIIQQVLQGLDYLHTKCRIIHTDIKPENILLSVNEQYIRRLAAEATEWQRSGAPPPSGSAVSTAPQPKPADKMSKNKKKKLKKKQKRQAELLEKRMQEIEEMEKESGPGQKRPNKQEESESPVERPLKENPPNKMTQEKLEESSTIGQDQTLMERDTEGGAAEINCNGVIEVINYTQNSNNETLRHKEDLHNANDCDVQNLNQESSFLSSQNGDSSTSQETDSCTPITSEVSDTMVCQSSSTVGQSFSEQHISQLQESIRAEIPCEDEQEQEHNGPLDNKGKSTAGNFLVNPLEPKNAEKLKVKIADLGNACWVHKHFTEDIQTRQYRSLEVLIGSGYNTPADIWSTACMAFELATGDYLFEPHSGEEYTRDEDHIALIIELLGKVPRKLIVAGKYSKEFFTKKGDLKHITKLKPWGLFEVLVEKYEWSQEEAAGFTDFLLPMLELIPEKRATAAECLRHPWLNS
RAC-beta serine/threonine-protein kinase (Homo sapiens), sequence (P31751 whole entry): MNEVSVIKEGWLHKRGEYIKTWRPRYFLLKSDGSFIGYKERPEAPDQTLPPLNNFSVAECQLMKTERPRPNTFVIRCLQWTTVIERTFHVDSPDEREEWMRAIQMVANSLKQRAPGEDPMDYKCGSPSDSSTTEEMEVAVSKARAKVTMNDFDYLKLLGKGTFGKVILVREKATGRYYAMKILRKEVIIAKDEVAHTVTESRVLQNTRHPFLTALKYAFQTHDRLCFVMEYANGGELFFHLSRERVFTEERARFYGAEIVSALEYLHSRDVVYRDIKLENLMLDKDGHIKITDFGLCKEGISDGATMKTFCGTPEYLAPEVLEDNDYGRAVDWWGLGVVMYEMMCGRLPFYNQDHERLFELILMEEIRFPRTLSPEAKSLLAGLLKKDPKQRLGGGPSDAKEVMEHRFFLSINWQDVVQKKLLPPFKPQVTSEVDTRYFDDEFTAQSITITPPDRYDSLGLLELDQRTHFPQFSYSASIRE
Serine/threonine-protein kinase Chk1 (Homo sapiens), sequence (O14757 whole entry): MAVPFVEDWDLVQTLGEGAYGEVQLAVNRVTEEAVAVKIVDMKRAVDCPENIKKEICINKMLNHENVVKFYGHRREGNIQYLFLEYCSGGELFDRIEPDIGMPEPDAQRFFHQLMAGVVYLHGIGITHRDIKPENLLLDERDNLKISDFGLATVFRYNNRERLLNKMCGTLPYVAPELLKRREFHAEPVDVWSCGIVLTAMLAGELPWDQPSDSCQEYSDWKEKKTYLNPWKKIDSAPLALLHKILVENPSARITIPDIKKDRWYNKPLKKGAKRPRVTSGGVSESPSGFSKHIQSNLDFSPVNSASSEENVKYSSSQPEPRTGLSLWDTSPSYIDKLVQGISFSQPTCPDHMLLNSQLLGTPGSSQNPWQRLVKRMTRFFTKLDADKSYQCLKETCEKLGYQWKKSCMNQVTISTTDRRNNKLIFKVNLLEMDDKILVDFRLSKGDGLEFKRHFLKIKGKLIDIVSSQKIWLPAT

The term inhibition denotes the drop in the measured response relative to a control, in per cent. In the case of `C[C@@H](N)[C@H]1CC[C@H](C(=O)Nc2ccncc2)CC1`, the residual activity was determined as 102% in [1]; 87% in test [3]; 105% in [4]; 65% in test [6]; 104% in [7]; 96% in [8]. Besides, the inhibition was determined as 22% in test [2], 99% in test [5], 26% in test [9] and 7% in [10].

As a reminder, the IC50 is the concentration needed to halve the response being measured. `Cc1cncc2cccc(S(=O)(=O)N3CCCNC[C@@H]3C)c12`: the 50% inhibitory concentration (IC50) in [11] was 104 nM.

Take `CCN(CC)CCNC(=O)c1c(C)[nH]c(/C=C2\C(=O)Nc3ccc(F)cc32)c1C`: the inhibition entry in [12] is “Active”.

For the compound `O=S(=O)(c1cccc2cnccc12)N1CCCNCC1` [FASUDIL], in test [13], the residual activity was found to be 65%.

Regarding `CC1=C(C(=O)Nc2cc3cn[nH]c3cc2F)C(c2ccc(C(F)(F)F)cc2)CC(=O)N1` (stereo unspecified), the residual activity is 70% in [14], 91% in test [15] and 111% in test [16].

The values above are taken from ChEMBL document CHEMBL5705888, “Substrate specificity and inhibitors of LRRK2, a protein kinase mutated in Parkinson's disease” (Biochem J, 2009).
